Converted amounts (≈) assume the structure as drawn.
What follows are compounds tested on Enterococcus faecium (assay: Antibacterial activity against Enterococcus faecium 09-6 after 18 hrs by two fold serial dilution method). Details: 09-6, 18 h.
Assay type: functional
Method in brief: (§1)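 Agar two-fold serial dilution in melted Mueller-Hinton agar, final concentrations 128 down to 0.008 μg/mL. Plates inoculated with 10⁴ cfu and incubated at 35 °C for 18 h. MIC taken as the lowest concentration giving no visible growth on the plate.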

Compound	MIC [µg/mL]
NCC1CN(c2ccc3c(=O)c(C(=O)O)cn(C4CC4)c3n2)C/C1=N\OCF (racemic)	1 (≈ 2.57 µM)

The compounds below were run on Staphylococcus aureus (assay: Antibacterial activity against methicillin-sensitive Staphylococcus aureus 10-2 after 18 hrs by two fold serial dilution method). Details: 10-2, 18 h.
Assay type: functional
Method in brief: as §1

Compound	MIC [µg/mL]
NCC1CN(c2ccc3c(=O)c(C(=O)O)cn(C4CC4)c3n2)C/C1=N\OCF (racemic)	128 (≈ 329 µM)

What follows are compounds tested on Pseudomonas aeruginosa (assay: Antibacterial activity against Pseudomonas aeruginosa 10-3 after 18 hrs by two fold serial dilution method). Details: 10-3, 18 h.
Assay type: functional
Method in brief: as §1

Compound	MIC [µg/mL]
NCC1CN(c2ccc3c(=O)c(C(=O)O)cn(C4CC4)c3n2)C/C1=N\OCF (racemic)	32 (≈ 82.2 µM)

Each compound was assayed on Staphylococcus aureus (assay: Antibacterial activity against methicillin-resistant Staphylococcus aureus 10-2 after 18 hrs by two fold serial dilution method). Details: 10-2, 18 h.
Assay type: functional
Method in brief: (§2)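 Agar two-fold serial dilution in melted Mueller-Hinton agar, 128 to 0.008 μg/mL. Plates inoculated with 10⁴ cfu, incubated 35 °C for 18 h. MIC taken as lowest concentration giving no visible growth on the plate.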

Compound	MIC [µg/mL]
NCC1CN(c2ccc3c(=O)c(C(=O)O)cn(C4CC4)c3n2)C/C1=N\OCF (racemic)	64 (≈ 164 µM)

Each compound was assayed on Staphylococcus aureus (assay: Antibacterial activity against methicillin-sensitive Staphylococcus aureus 10-1 after 18 hrs by two fold serial dilution method). Details: 10-1, 18 h.
Assay type: functional
Method in brief: as §1

Compound	MIC [µg/mL]
NCC1CN(c2ccc3c(=O)c(C(=O)O)cn(C4CC4)c3n2)C/C1=N\OCF (racemic)	0.03 (≈ 0.077 µM)

These compounds were tested on Escherichia coli (assay: Antibacterial activity against Escherichia coli 10-1 after 18 hrs by two fold serial dilution method). Details: 10-1, 18 h.
Assay type: functional
Method in brief: as §1

Compound	MIC [µg/mL]
NCC1CN(c2ccc3c(=O)c(C(=O)O)cn(C4CC4)c3n2)C/C1=N\OCF (racemic)	> 128

Each compound was assayed on Staphylococcus aureus (assay: Antibacterial activity against methicillin-sensitive Staphylococcus aureus 10-6 after 18 hrs by two fold serial dilution method). Details: 10-6, 18 h.
Assay type: functional
Method in brief: as §1

Compound	MIC [µg/mL]
NCC1CN(c2ccc3c(=O)c(C(=O)O)cn(C4CC4)c3n2)C/C1=N\OCF (racemic)	0.125 (≈ 0.321 µM)

Each compound was assayed on Staphylococcus epidermidis (assay: Antibacterial activity against methicillin-sensitive Staphylococcus epidermidis 10-2 after 18 hrs by two fold serial dilution method). Details: 10-2, 18 h.
Assay type: functional
Method in brief: as §1

Compound	MIC [µg/mL]
NCC1CN(c2ccc3c(=O)c(C(=O)O)cn(C4CC4)c3n2)C/C1=N\OCF (racemic)	32 (≈ 82.2 µM)

These compounds were tested on Enterococcus faecium (assay: Antibacterial activity against Enterococcus faecium 09-4 after 18 hrs by two fold serial dilution method). Details: 09-4, 18 h.
Assay type: functional
Method in brief: as §1

Compound	MIC [µg/mL]
NCC1CN(c2ccc3c(=O)c(C(=O)O)cn(C4CC4)c3n2)C/C1=N\OCF (racemic)	2 (≈ 5.14 µM)

What follows are compounds tested on Enterococcus faecium (assay: Antibacterial activity against Enterococcus faecium 09-1 after 18 hrs by two fold serial dilution method). Details: 09-1, 18 h.
Assay type: functional
Method in brief: as §1

Compound	MIC [µg/mL]
NCC1CN(c2ccc3c(=O)c(C(=O)O)cn(C4CC4)c3n2)C/C1=N\OCF (racemic)	64 (≈ 164 µM)

Each compound was assayed on Pseudomonas aeruginosa (assay: Antibacterial activity against Pseudomonas aeruginosa 10-2 after 18 hrs by two fold serial dilution method). Details: 10-2, 18 h.
Assay type: functional
Method in brief: as §1

Compound	MIC [µg/mL]
NCC1CN(c2ccc3c(=O)c(C(=O)O)cn(C4CC4)c3n2)C/C1=N\OCF (racemic)	> 128

These compounds were tested on Staphylococcus epidermidis (assay: Antibacterial activity against methicillin-resistant Staphylococcus epidermidis 10-1 after 18 hrs by two fold serial dilution method). Details: 10-1, 18 h.
Assay type: functional
Method in brief: as §2

Compound	MIC [µg/mL]
NCC1CN(c2ccc3c(=O)c(C(=O)O)cn(C4CC4)c3n2)C/C1=N\OCF (racemic)	32 (≈ 82.2 µM)

What follows are compounds tested on Enterococcus faecium (assay: Antibacterial activity against Enterococcus faecium 09-5 after 18 hrs by two fold serial dilution method). Details: 09-5, 18 h.
Assay type: functional
Method in brief: as §1

Compound	MIC [µg/mL]
NCC1CN(c2ccc3c(=O)c(C(=O)O)cn(C4CC4)c3n2)C/C1=N\OCF (racemic)	16 (≈ 41.1 µM)

What follows are compounds tested on Enterococcus faecium (assay: Antibacterial activity against Enterococcus faecium 09-2 after 18 hrs by two fold serial dilution method). Details: 09-2, 18 h.
Assay type: functional
Method in brief: as §1

Compound	MIC [µg/mL]
NCC1CN(c2ccc3c(=O)c(C(=O)O)cn(C4CC4)c3n2)C/C1=N\OCF (racemic)	64 (≈ 164 µM)

Each compound was assayed on Pseudomonas aeruginosa (assay: Antibacterial activity against Pseudomonas aeruginosa 10-1 after 18 hrs by two fold serial dilution method). Details: 10-1, 18 h.
Assay type: functional
Method in brief: as §1

Compound	MIC [µg/mL]
NCC1CN(c2ccc3c(=O)c(C(=O)O)cn(C4CC4)c3n2)C/C1=N\OCF (racemic)	2 (≈ 5.14 µM)

The compounds below were run on Staphylococcus aureus (assay: Antibacterial activity against Staphylococcus aureus ATCC 25923 after 18 hrs by two fold serial dilution method). Details: ATCC 25923, 18 h.
Assay type: functional
Method in brief: as §1

Compound	MIC [µg/mL]
NCC1CN(c2ccc3c(=O)c(C(=O)O)cn(C4CC4)c3n2)C/C1=N\OCF (racemic)	0.25 (≈ 0.642 µM)

What follows are compounds tested on Streptococcus pneumoniae (assay: Antibacterial activity against Streptococcus pneumoniae 10-1 after 18 hrs by two fold serial dilution method). Details: 10-1, 18 h.
Assay type: functional
Method in brief: as §1

Compound	MIC [µg/mL]
NCC1CN(c2ccc3c(=O)c(C(=O)O)cn(C4CC4)c3n2)C/C1=N\OCF (racemic)	0.25 (≈ 0.642 µM)

Each compound was assayed on Staphylococcus aureus (assay: Antibacterial activity against methicillin-resistant Staphylococcus aureus 10-4 after 18 hrs by two fold serial dilution method). Details: 10-4, 18 h.
Assay type: functional
Method in brief: as §2

Compound	MIC [µg/mL]
NCC1CN(c2ccc3c(=O)c(C(=O)O)cn(C4CC4)c3n2)C/C1=N\OCF (racemic)	> 128

These compounds were tested on Staphylococcus aureus (assay: Antibacterial activity against methicillin-sensitive Staphylococcus aureus 10-5 after 18 hrs by two fold serial dilution method). Details: 10-5, 18 h.
Assay type: functional
Method in brief: as §1

Compound	MIC [µg/mL]
NCC1CN(c2ccc3c(=O)c(C(=O)O)cn(C4CC4)c3n2)C/C1=N\OCF (racemic)	0.125 (≈ 0.321 µM)

The compounds below were run on Escherichia coli (assay: Antibacterial activity against Escherichia coli 09-1 after 18 hrs by two fold serial dilution method). Details: 09-1, 18 h.
Assay type: functional
Method in brief: as §1

Compound	MIC [µg/mL]
NCC1CN(c2ccc3c(=O)c(C(=O)O)cn(C4CC4)c3n2)C/C1=N\OCF (racemic)	> 128

Each compound was assayed on Staphylococcus aureus (assay: Antibacterial activity against methicillin-resistant Staphylococcus aureus 10-1 after 18 hrs by two fold serial dilution method). Details: 10-1, 18 h.
Assay type: functional
Method in brief: as §2

Compound	MIC [µg/mL]
NCC1CN(c2ccc3c(=O)c(C(=O)O)cn(C4CC4)c3n2)C/C1=N\OCF (racemic)	> 128

Each compound was assayed on Klebsiella pneumoniae (assay: Antibacterial activity against Klebsiella pneumoniae 10-3 after 18 hrs by two fold serial dilution method). Details: 10-3, 18 h.
Assay type: functional
Method in brief: as §1

Compound	MIC [µg/mL]
NCC1CN(c2ccc3c(=O)c(C(=O)O)cn(C4CC4)c3n2)C/C1=N\OCF (racemic)	4 (≈ 10.3 µM)

These compounds were tested on Staphylococcus aureus (assay: Antibacterial activity against methicillin-resistant Staphylococcus aureus 10-3 after 18 hrs by two fold serial dilution method). Details: 10-3, 18 h.
Assay type: functional
Method in brief: as §2

Compound	MIC [µg/mL]
NCC1CN(c2ccc3c(=O)c(C(=O)O)cn(C4CC4)c3n2)C/C1=N\OCF (racemic)	> 128

What follows are compounds tested on Staphylococcus epidermidis (assay: Antibacterial activity against methicillin-sensitive Staphylococcus epidermidis 10-1 after 18 hrs by two fold serial dilution method). Details: 10-1, 18 h.
Assay type: functional
Method in brief: as §1

Compound	MIC [µg/mL]
NCC1CN(c2ccc3c(=O)c(C(=O)O)cn(C4CC4)c3n2)C/C1=N\OCF (racemic)	16 (≈ 41.1 µM)

Each compound was assayed on Staphylococcus aureus (assay: Antibacterial activity against methicillin-sensitive Staphylococcus aureus 10-3 after 18 hrs by two fold serial dilution method). Details: 10-3, 18 h.
Assay type: functional
Method in brief: as §1

Compound	MIC [µg/mL]
NCC1CN(c2ccc3c(=O)c(C(=O)O)cn(C4CC4)c3n2)C/C1=N\OCF (racemic)	0.25 (≈ 0.642 µM)

What follows are compounds tested on Escherichia coli (assay: Antibacterial activity against Escherichia coli ATCC 25922 after 18 hrs by two fold serial dilution method). Details: ATCC 25922, 18 h.
Assay type: functional
Method in brief: as §1

Compound	MIC [µg/mL]
NCC1CN(c2ccc3c(=O)c(C(=O)O)cn(C4CC4)c3n2)C/C1=N\OCF (racemic)	0.06 (≈ 0.154 µM)

The compounds below were run on Pseudomonas aeruginosa (assay: Antibacterial activity against Pseudomonas aeruginosa ATCC 27853 after 18 hrs by two fold serial dilution method). Details: ATCC 27853, 18 h.
Assay type: functional
Method in brief: as §1

Compound	MIC [µg/mL]
NCC1CN(c2ccc3c(=O)c(C(=O)O)cn(C4CC4)c3n2)C/C1=N\OCF (racemic)	4 (≈ 10.3 µM)

These compounds were tested on Klebsiella pneumoniae (assay: Antibacterial activity against Klebsiella pneumoniae 10-1 after 18 hrs by two fold serial dilution method). Details: 10-1, 18 h.
Assay type: functional
Method in brief: as §1

Compound	MIC [µg/mL]
NCC1CN(c2ccc3c(=O)c(C(=O)O)cn(C4CC4)c3n2)C/C1=N\OCF (racemic)	0.5 (≈ 1.28 µM)

The compounds below were run on Escherichia coli (assay: Antibacterial activity against Escherichia coli 09-3 after 18 hrs by two fold serial dilution method). Details: 09-3, 18 h.
Assay type: functional
Method in brief: as §1

Compound	MIC [µg/mL]
NCC1CN(c2ccc3c(=O)c(C(=O)O)cn(C4CC4)c3n2)C/C1=N\OCF (racemic)	> 128

What follows are compounds tested on Klebsiella pneumoniae (assay: Antibacterial activity against Klebsiella pneumoniae 09-2 after 18 hrs by two fold serial dilution method). Details: 09-2, 18 h.
Assay type: functional
Method in brief: as §1

Compound	MIC [µg/mL]
NCC1CN(c2ccc3c(=O)c(C(=O)O)cn(C4CC4)c3n2)C/C1=N\OCF (racemic)	> 128

The compounds below were run on Enterococcus faecalis (assay: Antibacterial activity against Enterococcus faecalis 09-2 after 18 hrs by two fold serial dilution method). Details: 09-2, 18 h.
Assay type: functional
Method in brief: as §1

Compound	MIC [µg/mL]
NCC1CN(c2ccc3c(=O)c(C(=O)O)cn(C4CC4)c3n2)C/C1=N\OCF (racemic)	64 (≈ 164 µM)

Each compound was assayed on Staphylococcus aureus (assay: Antibacterial activity against methicillin-sensitive Staphylococcus aureus 10-4 after 18 hrs by two fold serial dilution method). Details: 10-4, 18 h.
Assay type: functional
Method in brief: as §1

Compound	MIC [µg/mL]
NCC1CN(c2ccc3c(=O)c(C(=O)O)cn(C4CC4)c3n2)C/C1=N\OCF (racemic)	0.25 (≈ 0.642 µM)

Each compound was assayed on Enterococcus faecium (assay: Antibacterial activity against Enterococcus faecium 09-3 after 18 hrs by two fold serial dilution method). Details: 09-3, 18 h.
Assay type: functional
Method in brief: as §1

Compound	MIC [µg/mL]
NCC1CN(c2ccc3c(=O)c(C(=O)O)cn(C4CC4)c3n2)C/C1=N\OCF (racemic)	64 (≈ 164 µM)

The compounds below were run on Escherichia coli (assay: Antibacterial activity against Escherichia coli 10-3 after 18 hrs by two fold serial dilution method). Details: 10-3, 18 h.
Assay type: functional
Method in brief: as §1

Compound	MIC [µg/mL]
NCC1CN(c2ccc3c(=O)c(C(=O)O)cn(C4CC4)c3n2)C/C1=N\OCF (racemic)	> 128

The compounds below were run on Escherichia coli (assay: Antibacterial activity against Escherichia coli 09-2 after 18 hrs by two fold serial dilution method). Details: 09-2, 18 h.
Assay type: functional
Method in brief: as §1

Compound	MIC [µg/mL]
NCC1CN(c2ccc3c(=O)c(C(=O)O)cn(C4CC4)c3n2)C/C1=N\OCF (racemic)	> 128

What follows are compounds tested on Staphylococcus epidermidis (assay: Antibacterial activity against methicillin-resistant Staphylococcus epidermidis 10-2 after 18 hrs by two fold serial dilution method). Details: 10-2, 18 h.
Assay type: functional
Method in brief: as §2

Compound	MIC [µg/mL]
NCC1CN(c2ccc3c(=O)c(C(=O)O)cn(C4CC4)c3n2)C/C1=N\OCF (racemic)	64 (≈ 164 µM)

What follows are compounds tested on Enterococcus faecalis (assay: Antibacterial activity against Enterococcus faecalis 09-1 after 18 hrs by two fold serial dilution method). Details: 09-1, 18 h.
Assay type: functional
Method in brief: as §1

Compound	MIC [µg/mL]
NCC1CN(c2ccc3c(=O)c(C(=O)O)cn(C4CC4)c3n2)C/C1=N\OCF (racemic)	64 (≈ 164 µM)

What follows are compounds tested on Escherichia coli (assay: Antibacterial activity against Escherichia coli 10-2 after 18 hrs by two fold serial dilution method). Details: 10-2, 18 h.
Assay type: functional
Method in brief: as §1

Compound	MIC [µg/mL]
NCC1CN(c2ccc3c(=O)c(C(=O)O)cn(C4CC4)c3n2)C/C1=N\OCF (racemic)	4 (≈ 10.3 µM)

From ChEMBL document CHEMBL1926550, “Synthesis and antibacterial activity of naphthyridone derivatives containing mono/difluoro-methyloxime pyrrolidine scaffolds” (2012)
